In publication PMC11959361 (RSC Advances, 2025) one finds IC50 data, which are given here for 17 compounds.

For assay [1], the system named is MCF7 (human breast cancer) cell line. Briefly: MTT cytotoxicity assay, MCF7. It counts as cell-based. The settings on record: MCF7, 24 h. Summed up: (§1)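 Cells seeded at 5000 per well in Eagle's MEM with 10% fetal calf serum, 2 mM L-glutamine, penicillin and streptomycin, then held 24 h at 37 °C, 5% CO2. Serial concentrations of test compound in DMSO were added for 24 h, with PTX and DOX as references. MTT was added for 4 h at 37 °C. Formazan was dissolved in ethanol and read at 570 nm. Percent inhibition was computed against control and blank.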

The test system of assay [2] is C26 (colon carcinoma) cell line. In words: MTT cytotoxicity assay, C26. The assay is classed as cell-based. The settings on record: 24 h. The gist of the method:
as §1
A general note: Tetrazolium dyes change colour on reduction, which living cells bring about.

The test system of assay [3] is BAEC (bovine aorta endothelial) normal cell line. In words: MTT cytotoxicity assay, BAEC normal cells. It counts as cell-based. The following applies: 24 h with compound, IC50 ± SEM. The gist of the method:
as §1

Assay [4] relates to MCF7 and C26 cell lines. In words: MTT cytotoxicity, stated over both cancer cell lines together. The settings on record: Homo sapiens, MCF7, read-out: IC50 over MCF7 and C26. It counts as cell-based. Summed up:
as §1

Assay [5] concerns MCF7, A549 (non-small cell lung cancer) and HDFs (non-cancerous human dermal fibroblasts). The settings on record: doxorubicin value compared for healthy cells ref 20; cited from earlier work.

Each structure is given as a SMILES string.

One may read the IC50 as the concentration that inhibits the measured activity by half. As for `Clc1ccc(Nc2nc(Cl)nc(Cl)n2)cc1` [1a, 4,6-Dichloro-N-(4-chlorophenyl)-1,3,5-triazin-2-amine], the IC50 worked out at 5.35 ± 1.05 µM in assay [1] and 13.5 ± 0.24 µM in assay [2].

As to `Cc1ccc(Nc2nc(N3CCCCC3)nc(N3CCCCC3)n2)cc1` [2d, 4,6-Di(piperidin-1-yl)-N-(p-tolyl)-1,3,5-triazin-2-amine], the half-maximal inhibitory concentration (IC50) in assay [1] was found to be 6.54 ± 1.16 µM; in assay [2], 0.38 ± 0.23 µM; in assay [3] (Bos taurus, BAEC, 24 h) it was 1.84 ± 0.64 µM.

In the case of `COc1ccc(Nc2nc(Cl)nc(Cl)n2)cc1` [1c, 4,6-Dichloro-N-(4-methoxyphenyl)-1,3,5-triazin-2-amine], the IC50 came out at 1.77 ± 0.05 µM in assay [1] and 9.89 ± 0.17 µM in assay [2].

Regarding `Cc1ccc(Nc2nc(N3CCOCC3)nc(N3CCOCC3)n2)cc1` [3d, 4,6-Dimorpholino-N-(p-tolyl)-1,3,5-triazin-2-amine], the IC50 is 22.3 ± 1.49 µM in assay [1]; 16.3 ± 2.22 µM in assay [2]; 0.57 ± 0.24 µM in assay [3] (Bos taurus, BAEC, 24 h).

Turning to `CC(=O)O[C@H]1C(=O)[C@@]2(C)[C@H]([C@H](OC(=O)c3ccccc3)[C@]3(O)C[C@H](OC(=O)[C@H](O)[C@@H](NC(=O)c4ccccc4)c4ccccc4)C(C)=C1C3(C)C)[C@]1(OC(C)=O)CO[C@@H]1C[C@@H]2O` [PTX, Paclitaxel, reference compound], the IC50 was 2.35 ± 0.14 µM in assay [1]; 2.35 to 4.32 µM in assay [4]; 4.32 ± 0.52 µM in assay [2]; 2.67 ± 0.41 µM in assay [3] (Bos taurus, BAEC, 24 h).

Consider `Fc1ccc(Nc2nc(Cl)nc(Cl)n2)cc1` [1b, 4,6-Dichloro-N-(4-fluorophenyl)-1,3,5-triazin-2-amine], for which the IC50 in assay [1] worked out at 7.89 ± 1.8 µM; in assay [2] it was 9.1 ± 0.61 µM.

Consider `O=[N+]([O-])c1ccc(Nc2nc(N3CCOCC3)nc(N3CCOCC3)n2)cc1` [3e, 4,6-Dimorpholino-N-(4-nitrophenyl)-1,3,5-triazin-2-amine], for which the IC50 stood at 13.7 ± 1.96 µM in assay [1]; 14.7 ± 1.7 µM in assay [2]; 86.3 ± 6.79 µM in assay [3]; 86.2 µM in assay [3] (Bos taurus, BAEC, 24 h).

For the compound `Clc1ccc(Nc2nc(N3CCOCC3)nc(N3CCOCC3)n2)cc1` [3a, N-(4-Chlorophenyl)-4,6-dimorpholino-1,3,5-triazin-2-amine], the IC50 was 42.4 ± 4.48 µM in assay [1]; 1.21 ± 0.47 µM in assay [2]; 41.2 ± 2.55 µM in assay [3] (Bos taurus, BAEC, 24 h).

With `O=[N+]([O-])c1ccc(Nc2nc(N3CCCCC3)nc(N3CCCCC3)n2)cc1` [2e, N-(4-Nitrophenyl)-4,6-di(piperidin-1-yl)-1,3,5-triazin-2-amine], the IC50 in assay [1] is 26.1 ± 1.86 µM; in assay [2] it was 8.28 ± 1.9 µM; in assay [3] (Bos taurus, BAEC, 24 h), 315 ± 9.53 µM.

For `Cc1ccc(Nc2nc(Cl)nc(Cl)n2)cc1` [1d, 4,6-Dichloro-N-(p-tolyl)-1,3,5-triazin-2-amine], the IC50 in assay [1] worked out at 0.2 ± 0.11 µM; in assay [2], 9.99 ± 0.59 µM.

As to `COc1ccc(Nc2nc(N3CCCCC3)nc(N3CCCCC3)n2)cc1` [2c, N-(4-Methoxyphenyl)-4,6-di(piperidin-1-yl)-1,3,5-triazin-2-amine], the IC50 in assay [1] was 50.9 ± 8.54 µM; in assay [2], 99.4 ± 14.1 µM; in assay [3] (Bos taurus, BAEC, 24 h) it was 15.1 ± 1.98 µM.

For `COc1cccc2c1C(=O)c1c(O)c3c(c(O)c1C2=O)C[C@@](O)(C(=O)CO)C[C@@H]3O[C@H]1C[C@H](N)[C@H](O)[C@H](C)O1` [DOX, Doxorubicin, reference compound], the IC50 was 10.5 ± 0.86 µM in assay [1]; 8.06 to 10.5 µM in assay [4]; 8.06 ± 1.02 µM in assay [2]; 4.79 ± 0.53 µM in assay [3] (Bos taurus, BAEC, 24 h); 0.42 µM in assay [5].

Regarding `Fc1ccc(Nc2nc(N3CCCCC3)nc(N3CCCCC3)n2)cc1` [2b, N-(4-Fluorophenyl)-4,6-di(piperidin-1-yl)-1,3,5-triazin-2-amine], the IC50 in assay [1] came to 32.9 ± 4.23 µM; in assay [2], 33.6 ± 1.86 µM; in assay [3] (Bos taurus, BAEC, 24 h), 21.2 ± 2.4 µM.

For the compound `O=[N+]([O-])c1ccc(Nc2nc(Cl)nc(Cl)n2)cc1` [1e, 4,6-Dichloro-N-(4-nitrophenyl)-1,3,5-triazin-2-amine], the IC50 amounted to 10.3 ± 1.51 µM in assay [1] and 48.3 ± 1.94 µM in assay [2].

With `Fc1ccc(Nc2nc(N3CCOCC3)nc(N3CCOCC3)n2)cc1` [3b, N-(4-Fluorophenyl)-4,6-dimorpholino-1,3,5-triazin-2-amine], the IC50 in assay [1] was determined as 6.19 ± 1.2 µM; in assay [2], 24.5 ± 0.86 µM; in assay [3] (Bos taurus, BAEC, 24 h), 7.98 ± 0.97 µM.

As for `COc1ccc(Nc2nc(N3CCOCC3)nc(N3CCOCC3)n2)cc1` [3c, N-(4-Methoxyphenyl)-4,6-dimorpholino-1,3,5-triazin-2-amine], the IC50 in assay [1] was determined as 43.5 ± 4.23 µM; in assay [2], 76.8 ± 8.45 µM; in assay [3] (Bos taurus, BAEC, 24 h), 2.01 ± 0.59 µM.

Consider `Clc1ccc(Nc2nc(N3CCCCC3)nc(N3CCCCC3)n2)cc1` [2a, N-(4-Chlorophenyl)-4,6-di(piperidin-1-yl)-1,3,5-triazin-2-amine], for which the IC50 was determined as 23.6 ± 2.56 µM in assay [1]; 47.5 ± 2.86 µM in assay [2]; 49 ± 3.16 µM in assay [3] (Bos taurus, BAEC, 24 h).
